Screening results: PubChem, The Scripps Research Institute Molecular Screening Center
PRMT1 inh = blocks human protein arginine methyltransferase 1 | Q99873 | recombinant PRMT1, activity-based probe fluorescence polarization | inhibition, % at 2.79 µM | 370,000 compounds, 1.3% hits;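 active means inhibition above about 21% made by adding two undisclosed values, limit read from the data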
ABHD4 inh = inhibitors of mouse ABHD4 | Q8VD66 | purified mABHD4, FP-Rh probe fluorescence polarization | inhibition, % at 8.92 µM | 370,000 compounds, 0.54% hits | AID 720543;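 active means inhibition exceeding the mean over every tested compound plus 3 SD, cut at about 30% in these data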
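Test system: mABHD4 protein; Read-out basis: % inhibition; Incubation: 45 min + 60 min at 25 °C; Repeats: single replicate; Technique: fluorescence polarization with parallel and perpendicular emission, 525/598 nm; Compound: 8.92 µM, single dose; Benchmarks: full inhibition S159A mutant plus DMSO, zero as sample-well median.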
PAD4 FP inh = blocks human protein arginine deiminase 4; recombinant PAD4, RCA probe fluorescence polarization; inhibition, % at 6.36 µM; 330,000 compounds, 0.41% hits;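 active means percent inhibition above a cutoff equal to the mean of all tested compounds plus 3 SD, cut at about 15% in these data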
TCR CD3 inh = inhibitors of human TCR-CD3 interaction | TAMRA-labeled TCR probe fluorescence, biochemical | inhibition, % at 9.4 µM | 360,000 compounds, 0.37% hits | AID 651800;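 further: recombinant mutant TCR 2C K166C tagged with TAMRA read by polarization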
HTRA1 inhibitor = HTRA1 (human) protease inhibition. 340,000 compounds, 0.5% hits. recombinant HTRA1, FP-rhodamine activity-based probe, fluorescence polarization. Q92743. inhibition, % at 5.96 µM; in the data active means inhibition above about 36%
SIAE inh = inhibitors of human sialic acid acetylesterase SIAE | Q9HAT2 | SIAE FP-Rh probe binding, fluorescence polarization | inhibition, % at 9.66 µM | 370,000 compounds, 0.69% hits | AID 1053197;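 active means inhibition above a cutoff: mean of compounds within the control limits plus 3 SD of those, cut at about 17% in these data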
Target sequence (Q9HAT2 whole entry, looked up): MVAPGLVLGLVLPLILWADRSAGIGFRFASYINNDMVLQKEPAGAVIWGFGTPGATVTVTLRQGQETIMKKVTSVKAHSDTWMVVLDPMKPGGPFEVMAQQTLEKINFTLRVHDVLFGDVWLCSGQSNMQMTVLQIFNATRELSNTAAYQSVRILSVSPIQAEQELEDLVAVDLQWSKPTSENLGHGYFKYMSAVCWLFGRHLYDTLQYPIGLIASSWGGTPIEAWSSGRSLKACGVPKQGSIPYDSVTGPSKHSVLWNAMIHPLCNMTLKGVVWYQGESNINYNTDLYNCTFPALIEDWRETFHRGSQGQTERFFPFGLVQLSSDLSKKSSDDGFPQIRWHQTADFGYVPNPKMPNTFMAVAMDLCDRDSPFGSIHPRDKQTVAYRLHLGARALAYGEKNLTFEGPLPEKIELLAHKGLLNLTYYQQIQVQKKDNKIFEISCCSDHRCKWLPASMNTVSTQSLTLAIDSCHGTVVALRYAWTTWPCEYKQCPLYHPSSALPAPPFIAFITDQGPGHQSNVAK
HTRA1 conf = confirmation of human HTRA1 inhibitors; shares compounds with HTRA1 inhibitor; recombinant HTRA1, FP-rhodamine activity-based probe, fluorescence polarization; inhibition, % at 5.96 µM; 1,600 compounds, 66% hits; AID 540248;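 active means mean inhibition over three repeats above a set limit taken from the earlier primary screen, cut at about 37% in these data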;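 further: inhibitors block probe binding so polarization drops and inhibition rises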
BSA TAMRA ctr = counter-screen for TCR-CD3 interaction inhibitors: BSA probe; 1,200 compounds, 10% hits; AID 652035; TAMRA-labeled BSA probe fluorescence counterscreen; inhibition, % at 9.4 µM; shares compounds with TCR CD3 inh; in the data active means inhibition above about 23%
TCR-CD3 conf = TCR-CD3 interaction inhibition, confirmation; AID 652036; TAMRA-labeled TCR probe fluorescence binding assay; inhibition, % at 9.4 µM; shares compounds with TCR CD3 inh; 1,200 compounds, 48% hits
ABHD4 confirm = ABHD4 (mouse) inhibition, FP confirmation; shares compounds with ABHD4 inh; purified mABHD4, FP-Rh probe fluorescence polarization; inhibition, % at 8.92 µM; 1,800 compounds, 55% hits; AID 720658;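 active means mean inhibition across replicates above the hit cutoff set in the primary screen, cut at about 30% in these data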
SIAE confirm = human SIAE inhibition, confirmation; shares compounds with SIAE inh; SIAE FP-Rh activity-based probe, fluorescence polarization; inhibition, % at 9.66 µM; 2,300 compounds, 13% hits;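 active means mean inhibition of the replicates above the hit cutoff set in the primary screen, cut at about 17% in these data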;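 further: inhibitors lower polarization as more probe stays unbound to SIAE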
Hits are given with their value. Compounds with a hit are over-represented: about 2.9% of the library has one in this group of screens. Unless noted, no stated cut-off is given here; in the data, active means inhibition above about 19%; inactive means the rest.

Screening N#Cc1cccc(Cn2ccc3ccc(-c4ccc5ccn(Cc6ccccc6)c5c4)cc32)c1 returned PRMT1 inh inactive, ABHD4 inh inactive and SIAE inh inactive.
Screening Oc1ccc(C2=Nn3c(nnc3-c3ccco3)SC2)cc1O returned PRMT1 inh inactive, ABHD4 inh 43, PAD4 FP inh inactive, TCR CD3 inh 22, HTRA1 inhibitor 44, SIAE inh 30, HTRA1 conf inactive, ABHD4 confirm 40 and SIAE confirm inactive.
Screening COc1cccc(-n2nnc3c(=O)n(CC(=O)Nc4ccccc4C)cnc32)c1 returned PRMT1 inh inactive, ABHD4 inh inactive, PAD4 FP inh inactive, TCR CD3 inh inactive, HTRA1 inhibitor inactive and SIAE inh inactive.
Screening COc1ccc2nc3cc(Cl)ccc3c(Nc3cc(C(C)C)c(O)cc3C)c2c1 returned PRMT1 inh inactive, ABHD4 inh 40, PAD4 FP inh inactive, TCR CD3 inh inactive, HTRA1 inhibitor 38, SIAE inh 29, HTRA1 conf inactive, ABHD4 confirm 51 and SIAE confirm inactive.
Screening COc1ccc(OC)c2[nH]c(C(=O)N/N=C/c3ccccc3O)cc12 returned PRMT1 inh inactive, ABHD4 inh inactive, PAD4 FP inh inactive, TCR CD3 inh inactive, HTRA1 inhibitor 54, SIAE inh 35, HTRA1 conf inactive and SIAE confirm inactive.
COC(=O)[C@]12C[C@H](CC(=O)NCc3cccs3)C(=O)N(Cc3ccco3)C1=C[C@H](COCc1ccccc1)O[C@@H]2C was read as PRMT1 inh inactive, ABHD4 inh inactive and SIAE inh inactive.
For CCC(=O)NC(c1ccc(OC)c(OC)c1)c1cc(Cl)c2cccnc2c1O (stereo not given) the results were PRMT1 inh inactive, ABHD4 inh inactive, TCR CD3 inh inactive, HTRA1 inhibitor 52, SIAE inh 26, HTRA1 conf 81 and SIAE confirm inactive.
`Oc1ccc(Cl)cc1/C=C/c1ccc2cccc(O)c2n1` gave PRMT1 inh inactive, ABHD4 inh inactive, TCR CD3 inh inactive, HTRA1 inhibitor inactive and SIAE inh inactive.
`N#CC(C#N)=C1C=C2C=C(N3CCCCCC3)CCC2CC1` (stereo not given) gave PRMT1 inh inactive, ABHD4 inh inactive, TCR CD3 inh 29, HTRA1 inhibitor 52, SIAE inh 28, HTRA1 conf inactive, BSA TAMRA ctr inactive, TCR-CD3 conf inactive and SIAE confirm 22.
CCCCSCCCNC(=O)CS(=O)Cc1nc(-c2cccc(C)c2)oc1C (stereo not given) was read as PRMT1 inh inactive, ABHD4 inh inactive, PAD4 FP inh inactive, TCR CD3 inh inactive, HTRA1 inhibitor inactive and SIAE inh inactive.
Screening Cc1cc(SCC(=O)N/N=C/c2ccc(O)c(O)c2)c(C)cc1Br returned PRMT1 inh inactive, ABHD4 inh inactive, PAD4 FP inh inactive, TCR CD3 inh inactive, HTRA1 inhibitor 77, SIAE inh 21, HTRA1 conf 76 and SIAE confirm inactive.
O=c1c(O)cccc2cc(O)c(O)c(O)c12 was read as PRMT1 inh 43, ABHD4 inh 55, PAD4 FP inh inactive, TCR CD3 inh 93, HTRA1 inhibitor 58, SIAE inh 24, HTRA1 conf 60, BSA TAMRA ctr inactive, TCR-CD3 conf 81, ABHD4 confirm 52 and SIAE confirm 18.
`O=C(Nc1ccc(O)cc1)C1CC=CCC1` (stereo not given) gave PRMT1 inh inactive, ABHD4 inh inactive, PAD4 FP inh inactive, TCR CD3 inh inactive, HTRA1 inhibitor 48, SIAE inh 23, HTRA1 conf 42 and SIAE confirm inactive.
`Cc1ccc2[nH]c(C)c(/C=N/Nc3nc4ccccc4s3)c2c1` gave PRMT1 inh inactive, ABHD4 inh 31, PAD4 FP inh inactive, TCR CD3 inh inactive, HTRA1 inhibitor 49, SIAE inh 41, HTRA1 conf 53, ABHD4 confirm 43 and SIAE confirm inactive.
`COc1ccccc1C(NC(C)=O)c1cc(Cl)c2cccnc2c1O` (stereo not given) gave PRMT1 inh inactive, ABHD4 inh inactive, PAD4 FP inh inactive, TCR CD3 inh inactive, HTRA1 inhibitor 49, SIAE inh 22, HTRA1 conf 71 and SIAE confirm inactive.
`Cc1cc2cc(CNC(=O)Nc3ccc(Cl)c(Cl)c3)ccc2n1C` gave PRMT1 inh inactive, ABHD4 inh 38, PAD4 FP inh inactive, TCR CD3 inh 72, HTRA1 inhibitor 41, SIAE inh 33, HTRA1 conf inactive, BSA TAMRA ctr inactive, TCR-CD3 conf inactive, ABHD4 confirm inactive and SIAE confirm inactive.
Screening O=C(NCCc1csc(-c2ccccc2)n1)c1ccc(Br)o1 returned PRMT1 inh inactive, ABHD4 inh inactive, PAD4 FP inh inactive, TCR CD3 inh inactive, HTRA1 inhibitor inactive and SIAE inh inactive.
For COc1ccccc1N1CCN(Cc2cc(Br)c(O)c3ncccc23)CC1 the results were PRMT1 inh inactive, ABHD4 inh inactive, PAD4 FP inh inactive, TCR CD3 inh inactive, HTRA1 inhibitor 55, SIAE inh 29, HTRA1 conf 82 and SIAE confirm 22.
Screening O=C(Nc1ccccc1)c1ccc2nc(-c3ccco3)c(-c3ccco3)nc2c1 returned PRMT1 inh 38, ABHD4 inh 47, PAD4 FP inh inactive, TCR CD3 inh 24, HTRA1 inhibitor 59, SIAE inh 22, HTRA1 conf inactive, ABHD4 confirm inactive and SIAE confirm inactive.
For c1cc2c3c(cccc3c1)NC1(CCCCCC1)N2 the results were PRMT1 inh inactive, ABHD4 inh inactive, PAD4 FP inh inactive, TCR CD3 inh inactive, HTRA1 inhibitor 39, SIAE inh 19, HTRA1 conf 51 and SIAE confirm inactive.
